# Measurements of several laboratories.
# Compare with care: the assays were run in different laboratories.
# Organism: Nakaseomyces glabratus
Compound,assay,system,conditions,quantity,result
CCOC(=O)c1nc2ccccc2c(=O)n1Cc1cn(-c2ccc(F)cc2)nn1,"microbial growth, broth dilution",ATCC90030,24 h,IC50,292 µg/mL
CCCCCCOc1c(OC)cc(NC(C)CCCN)c2nc(C(C)(C)C)ccc12 (stereo not shown),microbial killing,ATCC90030,,MFC,20 µg/mL
C[C@@H]1[C@H](O)[C@@H](C)/C=C/C=C/C=C/C=C/C=C/C=C/C=C/[C@H](O[C@@H]2O[C@H](C)[C@@H](O)[C@H](N)[C@@H]2O)C[C@@H]2O[C@](O)(C[C@@H](O)C[C@@H](O)[C@H](O)CC[C@@H](O)C[C@@H](O)CC(=O)O[C@H]1C)C[C@H](O)[C@H]2C(=O)O,microbial growth,ATCC90030,,IC50,0.14 µg/mL
CCCCCN1CCN(CC(O)(Cn2cncn2)c2ccc(F)cc2F)CC1 (stereo not shown),"microbial growth, broth dilution",ATCC2001,48 h,MIC,> 31.3 µg/mL
C#CCCCCCCCCC=CCC(O)CC(O)CO (stereo not shown),"microbial growth, broth dilution",ATCC90030,,IC50,> 8 µg/mL
CCCCCCCOc1c(OC)cc(NC(C)CCCN)c2nc(C(C)(C)C)cc(C)c12 (stereo not shown),microbial growth,ATCC90030,,IC50,4.3 µg/mL
CCOC(=O)c1nc2ccccc2c(=O)n1Cc1cn(-c2ccccc2[N+](=O)[O-])nn1,"microbial growth, broth dilution",ATCC90030,24 h,IC50,272 µg/mL
CCCCCCCCCCCCCCN1CCN(CC(O)(Cn2cncn2)c2ccc(F)cc2F)CC1 (stereo not shown),"microbial growth, broth dilution",ATCC2001,48 h,MIC,> 31.3 µg/mL
C[C@@H]1[C@H](O)[C@@H](C)/C=C/C=C/C=C/C=C/C=C/C=C/C=C/[C@H](O[C@@H]2O[C@H](C)[C@@H](O)[C@H](N)[C@@H]2O)C[C@@H]2O[C@](O)(C[C@@H](O)C[C@@H](O)[C@H](O)CC[C@@H](O)C[C@@H](O)CC(=O)O[C@H]1C)C[C@H](O)[C@H]2C(=O)O,microbial killing,ATCC90030,,MFC,1.25 µg/mL
CCCCCCCCCCN1CCN(CC(O)(Cn2cncn2)c2ccc(F)cc2F)CC1 (stereo not shown),"microbial growth, broth dilution",ATCC2001,48 h,MIC,> 31.3 µg/mL
CCCCCCCCOc1c(OC)cc(NC(C)CCCN)c2nc(C(C)(C)C)ccc12 (stereo not shown),microbial growth,ATCC90030,,IC50,6.19 µg/mL
CCOC(=O)c1nc2ccccc2c(=O)n1Cc1cn(-c2ccc(Cl)cc2)nn1,"microbial growth, broth dilution",ATCC90030,24 h,IC50,195 µg/mL
CCCCCCCCCCCCCN1CCNCC1,"microbial growth, broth dilution",ATCC2001,48 h,MIC,0.48 µg/mL
O=C(O)c1nc2ccccc2c(=O)n1Cc1cn(-c2cccc(F)c2)nn1,"microbial growth, broth dilution",ATCC90030,24 h,IC50,262 µg/mL
CCCCCOc1c(OC)cc(NC(C)CCCNC(=O)C(N)CCCNC(=N)N)c2nc(C(C)(C)C)ccc12 (stereo not shown),microbial growth,ATCC90030,,IC50,19.1 µg/mL
COc1cc(C(C)(C)C#Cc2c(C)nc(N)nc2N)cc(OC)c1OC,"microbial growth, resazurin",,,MIC,178 µg/mL
OC(Cn1cncn1)(Cn1cncn1)c1ccc(F)cc1F,"microbial growth, broth dilution",,24 h,MIC90,16 µg/mL
CCCCCCCCCCCN1CCNCC1,"microbial growth, broth dilution",ATCC2001,48 h,MIC,7.8 µg/mL
COc1ccccc1-n1cc(Cn2c(C(=O)O)nc3ccccc3c2=O)nn1,"microbial growth, broth dilution",ATCC90030,24 h,IC50,29.4 µg/mL
OC(Cn1cncn1)(Cn1cncn1)c1ccc(F)cc1F,microbial killing,ATCC2001,,MFC,> 64 µg/mL
O=C(O)c1nc2ccccc2c(=O)n1Cc1cn(-c2ccc(Cl)cc2)nn1,"microbial growth, broth dilution",ATCC90030,24 h,IC50,517 µg/mL
CCCCCCCCCCCCCCN1CCOCC1,"microbial growth, broth dilution",ATCC2001,48 h,MIC,> 31.3 µg/mL
CCOC(=O)c1nc2ccccc2c(=O)n1Cc1cn(-c2ccccc2)nn1,"microbial growth, broth dilution",ATCC90030,24 h,IC50,182 µg/mL
CCCCCCOc1c(OC)cc(NC(C)CCCNC(=O)C(N)Cc2cnc[nH]2)c2nc(C(C)(C)C)ccc12 (stereo not shown),"microbial growth, broth dilution",ATCC90030,,MIC,20 µg/mL
CN1CCNCC1,"microbial growth, broth dilution",ATCC2001,48 h,MIC,> 31.3 µg/mL
CCCCCCOc1c(OC)cc(NC(C)CCCN)c2nc(C(C)(C)C)cc(C)c12 (stereo not shown),microbial killing,ATCC90030,,MFC,20 µg/mL
Cc1cccc(-n2cc(Cn3c(C(=O)O)nc4ccccc4c3=O)nn2)c1,"microbial growth, broth dilution",ATCC90030,24 h,IC50,245 µg/mL
CCCCCCCCCCN1CCN(CC(O)(Cn2cncn2)c2ccc(Cl)cc2Cl)CC1 (stereo not shown),"microbial growth, broth dilution",ATCC2001,48 h,MIC,0.975 µg/mL
